{"source": "ChEMBL document CHEMBL2029228", "about": "“Antimalarial activity of 9a-N substituted 15-membered azalides with improved in vitro and in vivo activity over azithromycin” (J Med Chem, 2012)", "key": {"Liver microsomes [1]": {"system": "Liver microsomes", "assay": "Intrinsic clearance in human liver microsomes assessed per gram of liver at 1 uM after 60 mins at pH 7.4 by LC-MS/MS analysis", "assay_type": "ADME, Microsome", "conditions": "pH 7.4, 1 h", "summary_of_the_method": "(§1)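 Liver microsomes (0.5 mg protein/mL) in 50 mM potassium phosphate pH 7.4 with 1.0 μM compound at 37 °C for 60 min. Reaction started with NADP/glucose-6-phosphate/MgCl₂/G6PDH cofactor mix; solvent 1% final. LC-MS/MS read-out. CLi from first-order elimination constant by nonlinear regression, corrected for incubation volume, assuming 52.5 mg microsomal protein/g liver.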"}, "Mus musculus": {"system": "Mus musculus", "assay": "Unbound clearance in CD1 mouse at 5 mg/kg, iv", "assay_type": "ADME, organism-based", "design": "dose 5 mg/kg, route intravenous", "conditions": "in vivo", "summary_of_the_method": "(§2)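 Fraction unbound measured in mouse plasma by ultrafiltration at 1 μg/mL. Unbound clearance = blood clearance/fu, assuming blood/plasma ratio of 1. Blood clearance comes from male CD-1 mice dosed IV at 5 mg/kg, with tail-vein sampling up to 24 h and LC-MS/MS analysis.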"}, "[2]": {"assay": "Oral bioavailability in CD1 mouse at 25 mg/kg", "assay_type": "ADME, organism-based", "conditions": "in vivo", "summary_of_the_method": "(§3)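 Male CD-1 mice (N = 3 per route) dosed IV at 5 mg/kg or orally at 25 mg/kg while fasted, mostly in saline (2.5 mg/mL). Tail-vein blood taken up to 24 h, cardiac puncture at 30 h. Samples hemolyzed, protein-precipitated with acetonitrile plus internal standard, analysed by positive ESI LC-MS/MS.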"}, "Liver microsomes [3]": {"system": "Liver microsomes", "assay": "Intrinsic clearance in rat liver microsomes assessed per gram of liver at 1 uM after 60 mins at pH 7.4 by LC-MS/MS analysis", "assay_type": "ADME, Microsome", "conditions": "pH 7.4, 1 h", "summary_of_the_method": "as §1"}, "[4]": {"assay": "Half life in CD1 mouse at 5 mg/kg, iv", "assay_type": "ADME, organism-based", "design": "dose 5 mg/kg, route intravenous", "conditions": "CD1, mouse, in vivo", "summary_of_the_method": "as §3"}, "[5]": {"assay": "Fraction unbound in CD1 mouse plasma at 5 mg/kg, iv", "assay_type": "ADME, organism-based", "design": "dose 5 mg/kg, route intravenous", "summary_of_the_method": "as §2"}, "Plasmodium berghei [6]": {"system": "Plasmodium berghei", "assay": "Antimalarial activity against Plasmodium berghei KBG173 infected in mouse assessed as increase in mouse survival time at 5 mg/kg, iv BID administered on day 3, 4 and 5 post infection relative to azithromycin", "assay_type": "functional", "summary_of_the_method": "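Male mice (24−30 g) inoculated intraperitoneally with 5 × 10⁶ P. berghei KBG-173-infected erythrocytes; parasitemia 1.0–3.7% by day 3. IV dosing twice daily on days 3, 4 and 5 post-infection. Read-out is the survival time of the last animal alive. Mice blood-smear negative on day 31 counted as cured; mice losing ≥20% body weight sacrificed.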"}, "Plasmodium falciparum": {"system": "Plasmodium falciparum", "assay": "Antimalarial activity against mefloquine-resistant Plasmodium falciparum TM91C235 assessed as [3H]hypoxanthine incorporation after 48 hrs", "assay_type": "functional, organism-based", "summary_of_the_method": "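Tritiated hypoxanthine incorporation assay (Desjardins method, Milhous modification) with 48 h drug exposure. Uses P. falciparum clone TM91C235 (Southeast Asian, mefloquine-resistant). Compounds 2-fold diluted over 11 concentrations. IC50 derived by nonlinear logistic dose-response fitting, averaged where multiple runs were done.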"}, "[7]": {"assay": "Clearance at steady state in CD1 mouse at 5 mg/kg, iv", "assay_type": "ADME, organism-based", "design": "dose 5 mg/kg, route intravenous", "conditions": "in vivo, read-out: CLss", "summary_of_the_method": "as §3"}, "Liver": {"system": "Liver", "assay": "Intrinsic clearance in mouse liver microsomes assessed per gram of liver at 1 uM after 60 mins at pH 7.4 by LC-MS/MS analysis", "assay_type": "ADME, Microsome", "conditions": "pH 7.4, 1 h", "summary_of_the_method": "as §1"}, "[8]": {"assay": "Volume of distribution at steady state in CD1 mouse at 5 mg/kg, iv", "assay_type": "ADME, organism-based", "design": "dose 5 mg/kg, route intravenous", "conditions": "in vivo, read-out: Vdss", "summary_of_the_method": "as §3"}, "Plasma": {"system": "Plasma", "assay": "(§4) Plasma protein binding in mouse at 1 ug/ml after 30 mins", "assay_type": "ADME, cell-free", "conditions": "0.5 h", "summary_of_the_method": "(§5)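 Ultrafiltration on mouse plasma preincubated 15 min at 37 °C, compound spiked to 1 μg/mL final. Aliquots taken at 0 and 15 min, remainder spun through a 10 kDa filter for 30 min at 37 °C, 2850 g. Filtrate deproteinized and analysed by LC-MS/MS.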"}, "HepG2": {"system": "HepG2", "assay": "Cytotoxicity against human HepG2 cells after 24 hrs by MTS assay", "assay_type": "cell-based", "conditions": "HepG2, 24 h", "summary_of_the_method": "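HepG2 cells kept in RPMI 1640 with 10% FBS plus antibiotics at 37 °C, 5% CO₂. 50 000 cells per well exposed to 10 two-fold serial dilutions for 24 h. MTS reagent then added for 2 h more, absorbance read at 490 nm, IC50 derived.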"}, "[9]": {"assay": "as §4", "assay_type": "ADME, cell-free", "conditions": "read-out: PPB (converted)", "summary_of_the_method": "as §5"}, "Plasmodium berghei [10]": {"system": "Plasmodium berghei", "assay": "Antimalarial activity against Plasmodium berghei KBG173 infected in mouse assessed as decrease in parasitemia at 20 mg/kg, iv BID administered on day 3, 4 and 5 post infection measured on day 31 relative to control", "assay_type": "functional, organism-based", "design": "dose 20 mg/kg", "summary_of_the_method": "(§6)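 Male mice (24–30 g) inoculated intraperitoneally with 5 × 10⁶ P. berghei KBG-173-infected erythrocytes; parasitemia about 1.0–3.7% by day 3. Dosing twice daily on days 3–5 postinfection. Blood smears negative on day 31 counted as cured, scored as cured/total mice (5 per dose). Mice losing ≥20% body weight sacrificed.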"}, "Plasmodium berghei [11]": {"system": "Plasmodium berghei", "assay": "Antimalarial activity against Plasmodium berghei KBG173 infected in mouse assessed as cured mouse at 5 mg/kg, iv BID administered on day 3, 4 and 5 post infection measured up to day 31", "assay_type": "functional, organism-based", "design": "dose 5 mg/kg", "summary_of_the_method": "as §6"}, "Plasmodium berghei [12]": {"system": "Plasmodium berghei", "assay": "Antimalarial activity against Plasmodium berghei KBG173 infected in mouse assessed as decrease in parasitemia at 20 mg/kg, ip BID administered on day 3, 4 and 5 post infection measured on day 31 relative to control", "assay_type": "functional, organism-based", "design": "dose 20 mg/kg", "summary_of_the_method": "as §6"}, "Plasmodium berghei [13]": {"system": "Plasmodium berghei", "assay": "Antimalarial activity against Plasmodium berghei KBG173 infected in mouse assessed as decrease in parasitemia at 15 mg/kg, iv BID administered on day 3, 4 and 5 post infection measured on day 31 relative to control", "assay_type": "functional, organism-based", "design": "dose 15 mg/kg", "summary_of_the_method": "as §6"}, "Plasmodium berghei [14]": {"system": "Plasmodium berghei", "assay": "Antimalarial activity against Plasmodium berghei KBG173 infected in mouse assessed as decrease in parasitemia at 10 mg/kg, ip BID administered on day 3, 4 and 5 post infection measured on day 31 relative to control", "assay_type": "functional, organism-based", "design": "dose 10 mg/kg", "summary_of_the_method": "as §6"}}, "note": "Activity calls are given as the source filed them. The calls are words filed in the database; no cut-off is given here."}
{"smiles": "CC[C@H]1OC(=O)[C@H](C)[C@@H](O[C@H]2C[C@@](C)(OC)[C@@H](O)[C@H](C)O2)[C@H](C)[C@@H](O[C@@H]2O[C@H](C)C[C@H](N(C)C)[C@H]2O)[C@](C)(O)C[C@@H](C)CN(CCCNc2ccnc3ccccc23)[C@H](C)[C@@H](O)[C@]1(C)O", "values": [{"measurement": "CLint", "setting": "Liver microsomes [1]", "value": "< 0.6", "unit": "mL/min/g"}, {"measurement": "CL free", "setting": "Mus musculus", "value": 20, "unit": "mL/min/kg"}, {"measurement": "bioavailability", "setting": "[2]", "value": 1.7, "unit": "%"}, {"measurement": "CLint", "setting": "Liver microsomes [3]", "value": "< 0.6", "unit": "mL/min/g"}, {"measurement": "half-life", "setting": "[4]", "value": 14.4, "unit": "h"}, {"measurement": "fraction unbound", "setting": "[5]", "value": 0.39}, {"measurement": "Survival", "setting": "Plasmodium berghei [6]", "value": 3, "unit": "days"}, {"measurement": "IC50", "setting": "Plasmodium falciparum", "value": 25, "unit": "nM"}, {"measurement": "clearance", "setting": "[7]", "value": 7.7, "unit": "mL/min/kg"}, {"measurement": "CLint", "setting": "Liver", "value": "< 0.6", "unit": "mL/min/g"}, {"measurement": "Vd", "setting": "[8]", "value": 4.9, "unit": "L/kg"}, {"measurement": "PPB", "setting": "Plasma", "value": 43, "unit": "%"}, {"measurement": "IC50", "setting": "HepG2", "value": "> 50000", "unit": "nM"}]}
{"smiles": "CC[C@H]1OC(=O)[C@H](C)[C@@H](O[C@H]2C[C@@](C)(OC)[C@@H](O)[C@H](C)O2)[C@H](C)[C@@H](O[C@@H]2O[C@H](C)C[C@H](N(C)C)[C@H]2O)[C@](C)(O)C[C@@H](C)CN(CCCNCc2ccnc3ccccc23)[C@H](C)[C@@H](O)[C@]1(C)O", "values": [{"measurement": "CLint", "setting": "Liver microsomes [1]", "value": "< 0.6", "unit": "mL/min/g"}, {"measurement": "CL free", "setting": "Mus musculus", "value": 18, "unit": "mL/min/kg"}, {"measurement": "bioavailability", "setting": "[2]", "value": 19.5, "unit": "%"}, {"measurement": "CLint", "setting": "Liver microsomes [3]", "value": "< 0.6", "unit": "mL/min/g"}, {"measurement": "half-life", "setting": "[4]", "value": 8.7, "unit": "h"}, {"measurement": "fraction unbound", "setting": "[5]", "value": 0.57}, {"measurement": "Survival", "setting": "Plasmodium berghei [6]", "value": 3, "unit": "days"}, {"measurement": "IC50", "setting": "Plasmodium falciparum", "value": 165, "unit": "nM"}, {"measurement": "clearance", "setting": "[7]", "value": 10.2, "unit": "mL/min/kg"}, {"measurement": "CLint", "setting": "Liver", "value": "< 0.6", "unit": "mL/min/g"}, {"measurement": "Vd", "setting": "[8]", "value": 4.9, "unit": "L/kg"}, {"measurement": "fraction unbound at 0.5 h, 1 ug/ml", "setting": "[9]", "value": 0.57}, {"measurement": "IC50", "setting": "HepG2", "value": "> 50000", "unit": "nM"}]}
{"smiles": "CC[C@H]1OC(=O)[C@H](C)[C@@H](O[C@H]2C[C@@](C)(OC)[C@@H](O)[C@H](C)O2)[C@H](C)[C@@H](O[C@@H]2O[C@H](C)C[C@H](N(C)C)[C@H]2O)[C@](C)(O)C[C@@H](C)CN(CCCNc2ccnc3cc(Cl)ccc23)[C@H](C)[C@@H](O)[C@]1(C)O", "note": "[listing 1 of 2 here]", "values": [{"measurement": "CLint", "setting": "Liver microsomes [1]", "value": "< 0.6", "unit": "mL/min/g"}, {"measurement": "CL free", "setting": "Mus musculus", "value": 9.5, "unit": "mL/min/kg"}, {"measurement": "bioavailability", "setting": "[2]", "value": 20.4, "unit": "%"}, {"measurement": "CLint", "setting": "Liver microsomes [3]", "value": "< 0.6", "unit": "mL/min/g"}, {"measurement": "half-life", "setting": "[4]", "value": 17.8, "unit": "h"}, {"measurement": "fraction unbound", "setting": "[5]", "value": 0.42}, {"measurement": "Survival", "setting": "Plasmodium berghei [6]", "value": 9, "unit": "days"}, {"measurement": "IC50", "setting": "Plasmodium falciparum", "value": 22, "unit": "nM"}, {"measurement": "clearance", "setting": "[7]", "value": 4, "unit": "mL/min/kg"}, {"measurement": "CLint", "setting": "Liver", "value": "< 0.6", "unit": "mL/min/g"}, {"measurement": "Vd", "setting": "[8]", "value": 2.9, "unit": "L/kg"}, {"measurement": "PPB", "setting": "Plasma", "value": 43, "unit": "%"}, {"measurement": "IC50", "setting": "HepG2", "value": 30000, "unit": "nM"}]}
{"smiles": "CC[C@H]1OC(=O)[C@H](C)[C@@H](O[C@H]2C[C@@](C)(OC)[C@@H](O)[C@H](C)O2)[C@H](C)[C@@H](O[C@@H]2O[C@H](C)C[C@H](N(C)C)[C@H]2O)[C@](C)(O)C[C@@H](C)CN(CCCNc2ccnc3cc(Cl)ccc23)[C@H](C)[C@@H](O)[C@]1(C)O", "note": "[listing 2 of 2 here]", "values": [{"measurement": "Activity", "setting": "Plasmodium berghei [10]", "value": "Active"}, {"measurement": "Activity", "setting": "Plasmodium berghei [11]", "value": "inactive"}, {"measurement": "Activity", "setting": "Plasmodium berghei [12]", "value": "Active"}, {"measurement": "Activity", "setting": "Plasmodium berghei [13]", "value": "Active"}, {"measurement": "Activity", "setting": "Plasmodium berghei [14]", "value": "inactive"}]}
